Results: ChEMBL document CHEMBL2417534, “Discovery and SAR of a novel series of GIRK1/2 and GIRK1/4 activators” (Bioorg Med Chem Lett, 2013)

Legend:
[1] = target: T1, Kir3.1/Kir3.4 (Homo sapiens) (UniProt P48549+P48544); experiment: Activation of GIRK1/4 (unknown origin) transfected in HEK293 cells at 20 uM after 4 mins by thallium flux-based fluorescence assay relative to ML297; format: cell-based
Outline: (§1)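 Single-concentration thallium flux in HEK-293 cells stably expressing GIRK1/GIRK2 or GIRK1/GIRK4, loaded with 0.5 μM Thallos-AM for ~60 min at room temperature. 20 μM compound in 0.2% DMSO/HEPES-buffered HBSS (pH 7.4) added, followed 4 min later by a Tl2SO4 bicarbonate stimulus. Read-out is the slope of F/F0 after stimulus, vehicle-subtracted, expressed relative to reference activator.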

Kir3.1/Kir3.2 [2] = target: T2, Kir3.1/Kir3.2 (Homo sapiens, UniProt P48051+P48549); experiment: Activation of GIRK1/2 (unknown origin) transfected in HEK293 cells after 4 mins by thallium flux-based fluorescence assay; format: cell-based
T2 sequence (P48549 whole entry): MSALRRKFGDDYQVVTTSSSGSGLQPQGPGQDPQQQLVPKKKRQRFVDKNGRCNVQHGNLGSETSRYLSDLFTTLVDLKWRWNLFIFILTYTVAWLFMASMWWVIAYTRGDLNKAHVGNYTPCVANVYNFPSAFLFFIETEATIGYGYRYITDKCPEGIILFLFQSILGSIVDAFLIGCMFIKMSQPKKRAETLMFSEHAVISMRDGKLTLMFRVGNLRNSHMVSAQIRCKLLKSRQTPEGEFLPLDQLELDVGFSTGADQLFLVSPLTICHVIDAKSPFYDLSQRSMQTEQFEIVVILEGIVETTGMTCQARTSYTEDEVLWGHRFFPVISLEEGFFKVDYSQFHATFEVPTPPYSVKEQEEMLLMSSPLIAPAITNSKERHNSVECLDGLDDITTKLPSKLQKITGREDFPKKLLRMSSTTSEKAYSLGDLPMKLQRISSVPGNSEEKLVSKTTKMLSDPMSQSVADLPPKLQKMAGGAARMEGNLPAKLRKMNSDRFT
T2 sequence (P48051 whole entry): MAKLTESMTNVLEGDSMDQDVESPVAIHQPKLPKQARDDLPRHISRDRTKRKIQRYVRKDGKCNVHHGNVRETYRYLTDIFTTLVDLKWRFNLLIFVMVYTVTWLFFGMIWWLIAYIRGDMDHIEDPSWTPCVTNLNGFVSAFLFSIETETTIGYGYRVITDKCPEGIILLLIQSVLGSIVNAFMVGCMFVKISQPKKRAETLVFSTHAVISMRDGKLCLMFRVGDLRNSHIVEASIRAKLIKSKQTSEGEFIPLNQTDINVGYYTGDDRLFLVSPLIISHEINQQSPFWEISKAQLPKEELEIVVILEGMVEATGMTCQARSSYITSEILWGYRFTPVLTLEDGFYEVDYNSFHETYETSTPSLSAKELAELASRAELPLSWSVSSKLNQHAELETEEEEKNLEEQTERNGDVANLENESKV
Outline: (§2)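 Loaded with 0.5 μM Thallos-AM for ~60 min at room temperature in HEPES-buffered HBSS pH 7.4. Fluorescence read at 1 Hz, F/F0 minus vehicle, slope after stimulus. Potency from triplicates. Efficacy normalised to reference activator set at 100%.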

Kir3.1/Kir3.4 [3] = target: T3, Kir3.1/Kir3.4 (Homo sapiens, UniProt P48544+P48549); experiment: Activation of GIRK1/4 (unknown origin) transfected in HEK293 cells after 4 mins by thallium flux-based fluorescence assay; format: cell-based
T3 sequence (P48549 whole entry): T2 sequence (P48549 whole entry)
T3 sequence (P48544 whole entry): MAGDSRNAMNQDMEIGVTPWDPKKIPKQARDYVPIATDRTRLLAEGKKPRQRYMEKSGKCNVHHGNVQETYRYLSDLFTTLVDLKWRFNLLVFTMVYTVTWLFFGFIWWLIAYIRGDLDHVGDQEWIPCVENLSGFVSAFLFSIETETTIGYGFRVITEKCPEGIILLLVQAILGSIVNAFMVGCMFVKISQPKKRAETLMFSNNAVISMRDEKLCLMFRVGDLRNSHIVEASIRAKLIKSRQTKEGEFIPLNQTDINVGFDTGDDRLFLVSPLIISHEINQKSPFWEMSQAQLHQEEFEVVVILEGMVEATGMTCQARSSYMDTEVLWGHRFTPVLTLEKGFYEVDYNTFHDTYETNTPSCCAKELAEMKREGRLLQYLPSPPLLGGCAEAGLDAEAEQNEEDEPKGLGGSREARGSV
Outline: as §2, with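 “7.4. Compounds (11-point, threefold dilutions) added 4 min before a thallium sulfate/bicarbonate stimulus.” for “7.4.”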

[4] = target: T4, Kir3.1/Kir3.2 (Homo sapiens) (UniProt P48549+P48051); experiment: Activation of GIRK1/2 (unknown origin) transfected in HEK293 cells at 20 uM after 4 mins by thallium flux-based fluorescence assay relative to ML297; format: cell-based; outline: as §1
[5] = target: T4, Kir3.1/Kir3.2 (Homo sapiens); experiment: Activation of GIRK1/2 (unknown origin) by cell-based thallium flux assay relative to control
Outline: as §2, with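 “7.4. Compounds (11-point, threefold dilutions) added 4 min before a thallium sulfate/bicarbonate stimulus.” for “7.4.”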

Kir3.1/Kir3.4 [6] = target: T3, Kir3.1/Kir3.4; experiment: Activation of GIRK1/4 (unknown origin) by cell-based thallium flux assay
Outline: as §2, with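 “7.4. Compounds (11-point, threefold dilutions) added 4 min before a thallium sulfate/bicarbonate stimulus.” for “7.4.”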

Kir3.1/Kir3.2 [7] = target: T2, Kir3.1/Kir3.2; experiment: Activation of GIRK1/2 (unknown origin) by cell-based thallium flux assay; outline: as §2
[8] = target: T1, Kir3.1/Kir3.4 (Homo sapiens); experiment: Activation of GIRK1/4 (unknown origin) by cell-based thallium flux assay relative to control
Outline: as §2, with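 “7.4. Compounds (11-point, threefold dilutions) added 4 min before a thallium sulfate/bicarbonate stimulus.” for “7.4.”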

Kir3.1/Kir3.2 [9] = target: T2, Kir3.1/Kir3.2; experiment: Activation of recombinant human GIRK1/2 expressed in Xenopus oocytes by two-electrode voltage clamp method; format: cell-based, Oocyte
Kir3.1/Kir3.4 [10] = target: T3, Kir3.1/Kir3.4; experiment: Activation of recombinant human GIRK1/4 expressed in Xenopus oocytes by two-electrode voltage clamp method; format: cell-based, Oocyte

Efficacy [1] [%] | EC50 (Kir3.1/Kir3.2 [2]) [µM] | EC50 (Kir3.1/Kir3.4 [3]) [µM] | Efficacy [4] [%] | Compound | other results
17 | > 10 | – | – | O=C(Cc1ccccc1Cl)Nc1ccc(Cl)c(C(F)(F)F)c1 | –
– | > 10 | > 10 | – | O=C(Cc1ccccc1Cl)Nc1ccc(Cl)cc1 | –
100 | – | – | 94 | Cc1ccc(NC(=O)Nc2ccccc2)cc1S(=O)(=O)N(C)C | –
104 | 1.7 | 5.6 | 101 | COc1ccc(NC(=O)Nc2ccc(C)c(S(=O)(=O)N(C)C)c2)cc1 | –
– | – | – | – | CN(C)S(=O)(=O)c1cccc(NC(=O)Cc2ccc(Cl)cc2)c1 | Efficacy [5]: 71%; EC50 (Kir3.1/Kir3.4 [6]): 2.2 µM; EC50 (Kir3.1/Kir3.2 [7]): 2.3 µM; Efficacy [8]: 64%
– | – | – | – | Cc1ccc(NC(=O)Cc2ccccc2Cl)cc1S(=O)(=O)N(C)C | Efficacy [5]: 110%; EC50 (Kir3.1/Kir3.4 [6]): 1.1 µM; EC50 (Kir3.1/Kir3.2 [7]): 1.1 µM; Efficacy [8]: 104%
– | – | – | – | Cc1ccc(NC(=O)Cc2ccc(F)cc2)cc1S(=O)(=O)N(C)C | Efficacy [5]: 107%; EC50 (Kir3.1/Kir3.4 [6]): 5.2 µM; EC50 (Kir3.1/Kir3.2 [7]): 3.6 µM; Efficacy [8]: 108%
106 | 2.7 | 6.8 | 94 | Cc1ccc(NC(=O)Nc2ccccc2Cl)cc1S(=O)(=O)N(C)C | –
72 | 3.3 | 2.8 | 92 | Cc1ccc(NC(=O)Nc2ccc(Cl)cc2)cc1S(=O)(=O)N(C)C | –
– | 1.5 | > 10 | 26 | Cc1ccc(NC(=O)Nc2ccc(C(F)(F)F)cc2)cc1S(=O)(=O)N(C)C | –
– | – | – | – | Cc1ccc(NC(=O)Cc2ccccc2Br)cc1S(=O)(=O)N(C)C | Efficacy [5]: 108%; EC50 (Kir3.1/Kir3.4 [6]): 1.6 µM; Efficacy [8]: 114%
– | – | – | – | C[C@@H]1O[C@@H](O[C@H]2[C@H](Oc3cc(O)c4c(c3)O[C@H](c3ccc(O)cc3)CC4=O)O[C@H](CO)[C@@H](O)[C@@H]2O)[C@H](O)[C@H](O)[C@H]1O [NARINGIN] | EC50 (Kir3.1/Kir3.2 [9]): > 100 µM; EC50 (Kir3.1/Kir3.4 [10]): > 100 µM
– | > 10 | > 10 | – | COc1ccc(OC)c(NC(=O)Nc2ccc(C)c(S(=O)(=O)N(C)C)c2)c1 | –
– | > 10 | > 10 | – | Cc1cccc(NC(=O)Cc2ccccc2Cl)c1 | –
29 | – | – | 83 | Cc1ccc(NC(=O)Nc2cccc(C#N)c2)cc1S(=O)(=O)N(C)C | –
115 | 2.9 | 6.2 | 91 | Cc1ccc(NC(=O)Nc2ccc(C)c(S(=O)(=O)N(C)C)c2)cc1Cl | –
20 | > 10 | 2.1 | – | O=C(Cc1ccccc1Cl)Nc1ccc(C(F)(F)F)cc1 | –
– | – | – | – | CN(C)S(=O)(=O)c1cccc(NC(=O)Cc2ccccc2Cl)c1 | Efficacy [5]: 55%; EC50 (Kir3.1/Kir3.4 [6]): 1.6 µM; EC50 (Kir3.1/Kir3.2 [7]): 3.3 µM; Efficacy [8]: 123%
76 | – | – | 44 | CC(C)(C)c1cccc(NC(=O)Cc2ccccc2Cl)c1 | –
– | > 10 | > 10 | – | CS(=O)(=O)c1cc(NC(=O)Cc2ccccc2Cl)ccc1F | –
72 | 3.9 | 7.8 | 111 | Cc1ccc(NC(=O)Nc2ccccc2F)cc1S(=O)(=O)N(C)C | –
119 | > 10 | – | – | O=C(Cc1ccccc1Cl)Nc1cccc(OC(F)F)c1 | –
22 | > 10 | – | – | O=C(Cc1ccccc1Cl)Nc1cccc(Cl)c1 | –
55 | 1.1 | 1.8 | 89 | Cc1ccc(NC(=O)Nc2cccc(F)c2)cc1S(=O)(=O)N(C)C | –
– | > 10 | > 10 | – | O=C(Cc1ccccc1Cl)Nc1cc(Cl)cc(C(F)(F)F)c1 | –
